In data set [1] the target is Amyloid-beta precursor protein (Homo sapiens, UniProt P05067). Nature of the data set: Displacement of [125I]IMPY from amyloid beta (1 to 42) (unknown origin) after 3 hrs by gamma counting analysis. The procedure, abridged: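 Test compound ranged over 10^-4 to 10^-8.5 in ethanol, in 0.05% BSA, 1 mL total. Incubation was 3 h at room temperature, then GF/B filtration and gamma counting. IC50 came from three independent experiments, and Ki was derived by Cheng–Prusoff.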
A general note: Displacement assays read how much labelled ligand stays bound in the presence of the test substance.

A further data set has as its system Brain. Nature of the data set: Ratio of drug level in brain after 2 mins to drug level in brain after 60 mins in ICR mouse. Format: ADME, tissue-based. The note with it: in vivo. In a few lines: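 Male normal ICR mice (5 weeks old), n = 5 per time point, received a tail-vein injection of [18F] tracer (740–1110 kBq/mL) in saline containing 10% EtOH. Mice were sacrificed at 2, 10, 30 and 60 min. Organs were removed, weighed and gamma-counted, and data were expressed as %ID/g.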

A short description of data set [2]: Ratio of drug level in brain to blood in ICR mouse after 2 mins. Type of data set: ADME, tissue-based. The note with it: brain and blood, read-out: BBR. In a few lines:
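Male ICR mice (5 weeks) received the ¹⁸F tracer (740–1110 kBq/mL) in saline with 10% EtOH by tail-vein injection. Five mice per time point were sacrificed at 2, 10, 30 and 60 min. Organs were removed, weighed and gamma-counted, and expressed as %ID/g. The ratio is brain %ID/g over blood %ID/g at 2 min.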

For data set [3], the species on record is Mus musculus. Description: Binding affinity to amyloid beta in transgenic C57BL/6 mouse cortex harboring APPswe and PSEN1 double mutation at 185 to 370 kBq after 1 hr by autoradiographic analysis. The note with it: tested as the 18F-labelled form. The procedure, abridged:
(§1)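 Paraffin-embedded brain sections from male APPswe/PSEN1 transgenic C57BL6 mice (11 months old) and wild-type C57BL6 controls (11 months old) were incubated with [18F] tracer (185–370 kBq) for 1 h at room temperature, washed with 40% EtOH, dried and exposed to an imaging plate for 1 h. Plaques were confirmed on the same sections by thioflavin-S (0.125%) fluorescent staining.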

Data set [4] is filed under the species Mus musculus. Nature of the data set: Binding affinity to amyloid beta in transgenic C57BL/6 mouse cerebellum harboring APPswe and PSEN1 double mutation at 185 to 370 kBq after 1 hr by thioflavin-S staining-based assay. Format: tissue-based. Particulars: tested as the 18F-labelled form. The procedure, abridged: as §1
The species named for data set [5] is Mus musculus. Description: Binding affinity to amyloid beta in transgenic C57BL/6 mouse hippocampus harboring APPswe and PSEN1 double mutation at 185 to 370 kBq after 1 hr by thioflavin-S staining-based assay. Format: tissue-based. Particulars: tested as the 18F-labelled form. The procedure, abridged: as §1
The species entered for data set [6] is Mus musculus. Description: Binding affinity to amyloid beta in transgenic C57BL/6 mouse cortex harboring APPswe and PSEN1 double mutation at 185 to 370 kBq after 1 hr by thioflavin-S staining-based assay. Particulars: tested as the 18F-labelled form. The procedure, abridged: as §1
For data set [7], the species on record is Mus musculus. Description: Binding affinity to amyloid beta in transgenic C57BL/6 mouse cerebellum harboring APPswe and PSEN1 double mutation at 185 to 370 kBq after 1 hr by autoradiographic analysis. Type of data set: tissue-based. The note with it: tested as the 18F-labelled form. In a few lines: as §1
For data set [8], the species on record is Mus musculus. Nature of the data set: Binding affinity to amyloid beta in transgenic C57BL/6 mouse hippocampus harboring APPswe and PSEN1 double mutation at 185 to 370 kBq after 1 hr by autoradiographic analysis. Format: tissue-based. The note with it: tested as the 18F-labelled form. The procedure, abridged: as §1
For data set [9], the species on record is Mus musculus. Nature of the data set: Binding affinity to amyloid beta in wild-type C57BL/6 mouse brain at 185 to 370 kBq after 1 hr by autoradiographic analysis. Type of data set: tissue-based. The note with it: tested as the 18F-labelled form. In a few lines: as §1

Activity calls are given as the source filed them. The rule behind the calls is not given here.

Chain of Amyloid-beta precursor protein (P05067 whole entry): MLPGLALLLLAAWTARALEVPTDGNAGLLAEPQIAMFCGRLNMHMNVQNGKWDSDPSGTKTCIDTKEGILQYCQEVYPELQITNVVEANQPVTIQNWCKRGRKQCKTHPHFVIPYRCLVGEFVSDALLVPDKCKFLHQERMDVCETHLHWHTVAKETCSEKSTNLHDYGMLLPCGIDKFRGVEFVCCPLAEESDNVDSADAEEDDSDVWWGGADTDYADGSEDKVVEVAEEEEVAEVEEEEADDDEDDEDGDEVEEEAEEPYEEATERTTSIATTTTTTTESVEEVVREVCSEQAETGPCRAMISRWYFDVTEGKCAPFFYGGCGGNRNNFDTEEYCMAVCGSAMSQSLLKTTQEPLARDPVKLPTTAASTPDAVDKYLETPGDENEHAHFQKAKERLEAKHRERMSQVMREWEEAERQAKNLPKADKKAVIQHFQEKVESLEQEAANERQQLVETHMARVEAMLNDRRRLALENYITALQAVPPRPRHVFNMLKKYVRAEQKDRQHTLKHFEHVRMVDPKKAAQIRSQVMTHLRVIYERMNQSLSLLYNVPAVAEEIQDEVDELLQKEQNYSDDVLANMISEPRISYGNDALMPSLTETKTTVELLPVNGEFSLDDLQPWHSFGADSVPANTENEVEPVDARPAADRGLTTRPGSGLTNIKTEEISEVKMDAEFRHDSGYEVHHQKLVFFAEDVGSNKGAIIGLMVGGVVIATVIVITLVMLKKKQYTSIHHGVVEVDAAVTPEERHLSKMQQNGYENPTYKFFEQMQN

Usually Ki stands for the equilibrium dissociation constant of an inhibitor or competing ligand from its target. As for `CN(CCCF)c1ccc(-c2cc3ccccc3n2C)cc1`, the Ki in data set [1] is 79.7 nM.

With `CNc1ccc(-c2cc3cc([125I])ccc3[nH]2)cc1`, the Ratio with Brain is given as 1.33. For the same compound, the Kp at 2 min in [2] was 0.29.

In data set [1], `Cn1c(-c2ccc(NCCCF)cc2)cc2ccccc21` showed a Ki of 1100 nM.

As to `COc1ccc(-c2cc3cc([125I])ccc3[nH]2)cc1`, the Ratio in the data set on Brain is given as 1.82. Also, the Kp at 2 min in [2] is 0.59.

Regarding `CN(CCF)c1ccc(-c2cc3ccccc3[nH]2)cc1`, the outcome in the data set filed under Mus musculus [3], in the data set filed under Mus musculus [4], in the data set filed under Mus musculus [5], in the data set listed under Mus musculus [6], in the data set filed under Mus musculus [7] and in the data set listed under Mus musculus [8] was Active. In addition, in [1], the Ki amounted to 28.4 nM. The result in the data set listed under Mus musculus [9] was inactive.

Values taken from ChEMBL document CHEMBL2396535, “Synthesis and biological evaluation of 18F-labled 2-phenylindole derivatives as PET imaging probes for β-amyloid plaques” (Bioorg Med Chem, 2013).
